Peptide text beside a SMILES is read from it.
Assays:
Format in all cases: functional
[1] = tested on: Cryptococcus neoformans; assay: Antifungal activity against Cryptococcus neoformans ATCC 32264 assessed as growth inhibition at 200 uM after 48 hrs; conditions: ATCC 32264, 48 h
How it was run: (§1)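 Percent growth inhibition by broth microdilution in RPMI-1640. Peptides were dissolved in DMSO (≤2%) and diluted to final 200–12.5 µM. Inoculum 1-5 × 10^3 CFU/ml, cells maintained on Sabouraud agar. Growth control (medium, inoculum, same DMSO, no compound) and sterility control per strain. Plates held 48 h at 35 °C, moist and dark, then read by microplate reader. Amphotericin B positive control. Duplicate tests.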

[2] = tested on: Candida albicans; assay: Antifungal activity against Candida albicans ATCC 10231 assessed as growth inhibition at 100 uM after 24 hrs; conditions: ATCC 10231, 24 h
How it was run: (§2)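 Percent growth inhibition in 96-well microdilution, RPMI-1640. Peptide stocks in DMSO (≤2%), diluted to final 200–12.5 µM. Inoculum adjusted to 1-5 × 10^3 CFU/ml, grown beforehand on Sabouraud–chloramphenicol agar 48 h at 30 °C. Compound-free growth control with matching DMSO, plus sterility control. Incubated 24 h at 35 °C in a moist dark chamber, then read by microplate reader. Amphotericin B as 100% inhibition reference. Duplicates.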

[3] = tested on: Candida albicans; assay: Antifungal activity against Candida albicans ATCC 10231 assessed as growth inhibition at 200 uM after 24 hrs; conditions: ATCC 10231, 24 h; how it was run: as §2
[4] = tested on: Cryptococcus neoformans; assay: Antifungal activity against Cryptococcus neoformans ATCC 32264 assessed as growth inhibition at 25 uM after 48 hrs; conditions: ATCC 32264, 48 h; how it was run: as §1
[5] = tested on: Cryptococcus neoformans; assay: Antifungal activity against Cryptococcus neoformans ATCC 32264 assessed as growth inhibition at 12.5 uM after 48 hrs; conditions: ATCC 32264, 48 h; how it was run: as §1
[6] = tested on: Candida albicans; assay: Antifungal activity against Candida albicans ATCC 10231 assessed as growth inhibition at 12.5 uM after 24 hrs; conditions: ATCC 10231, 24 h; how it was run: as §2
[7] = tested on: Candida albicans; assay: Antifungal activity against Candida albicans ATCC 10231 assessed as growth inhibition at 50 uM after 24 hrs; conditions: ATCC 10231, 24 h; how it was run: as §2
[8] = tested on: Candida albicans; assay: Antifungal activity against Candida albicans ATCC 10231 assessed as growth inhibition at 25 uM after 24 hrs; conditions: ATCC 10231, 24 h; how it was run: as §2
[9] = tested on: Cryptococcus neoformans; assay: Antifungal activity against Cryptococcus neoformans ATCC 32264 assessed as growth inhibition at 100 uM after 48 hrs; conditions: ATCC 32264, 48 h; how it was run: as §1
[10] = tested on: Cryptococcus neoformans; assay: Antifungal activity against Cryptococcus neoformans ATCC 32264 assessed as growth inhibition at 50 uM after 48 hrs; conditions: ATCC 32264, 48 h; how it was run: as §1

Molecule | inhibition at 200 µM [1] [%] | inhibition at 100 µM [2] [%] | inhibition at 200 µM [3] [%] | inhibition at 25 µM [4] [%] | inhibition at 12.5 µM [5] [%] | inhibition at 12.5 µM [6] [%] | inhibition at 50 µM [7] [%] | inhibition at 25 µM [8] [%] | inhibition at 100 µM [9] [%] | inhibition at 50 µM [10] [%]
H-WKQKNIKWRFRQKMIR-NH2 | 96 | 52 | 60 | 28 | 0 | 0 | 0 | 0 | 92 | 36
C[C@@H]1[C@H](O)[C@@H](C)/C=C/C=C/C=C/C=C/C=C/C=C/C=C/[C@H](O[C@@H]2O[C@H](C)[C@@H](O)[C@H](N)[C@@H]2O)C[C@@H]2O[C@](O)(C[C@@H](O)C[C@@H](O)[C@H](O)CC[C@@H](O)C[C@@H](O)CC(=O)O[C@H]1C)C[C@H](O)[C@H]2C(=O)O [AMPHOTERICIN B] | 100 | 100 | 100 | 100 | 100 | 100 | 100 | 100 | 100 | 100
CC(=O)N1CCN(c2ccc(OCC3COC(Cn4ccnc4)(c4ccc(Cl)cc4Cl)O3)cc2)CC1 (stereo not given) [KETOCONAZOLE] | 100 | 100 | 100 | 100 | 100 | 100 | 100 | 100 | 100 | 100
H-RKRRKKK-NH2 | 60 | 12 | 43 | 10 | 0 | 0 | 0 | 0 | 14 | 19
H-RKFRRKFKK-NH2 | 73 | 44 | 61 | 9 | 0 | 0 | 33 | 23 | 11 | 13
H-RKRRKWKK-NH2 | 100 | 13 | 29 | 6 | 0 | 0 | 0 | 0 | 33 | 11
N=C(N)NCCC[C@H](N)C(=O)N[C@@H](CCC(N)=O)C(=O)N[C@@H](CCCCN)C(=O)N[C@@H](CCCCN)C(N)=O (H-RQKK-NH2) | 100 | 0 | 6 | 62 | 32 | 0 | 0 | 0 | 100 | 92
NCCCC[C@H](NC(=O)[C@H](CCCCN)NC(=O)[C@H](Cc1c[nH]c2ccccc12)NC(=O)[C@@H](N)CCCCN)C(N)=O (H-KWKK-NH2) | 0 | 2 | 9 | 0 | 0 | 0 | 0 | 0 | 0 | 0
CC[C@H](C)[C@H](NC(=O)[C@H](CCCCN)NC(=O)[C@@H](NC(=O)[C@H](CCC(N)=O)NC(=O)[C@@H](N)CCCNC(=N)N)[C@@H](C)CC)C(=O)N[C@@H](Cc1c[nH]c2ccccc12)C(=O)N[C@@H](Cc1ccccc1)C(=O)N[C@@H](CCC(N)=O)C(=O)N[C@@H](CC(N)=O)C(=O)N[C@@H](CCCNC(=N)N)C(=O)N[C@@H](CCCNC(=N)N)C(=O)N[C@@H](CCSC)C(=O)N[C@@H](CCCCN)C(=O)N[C@@H](Cc1c[nH]c2ccccc12)C(=O)N[C@@H](CCCCN)C(=O)N[C@@H](CCCCN)C(N)=O [PENETRATIN] | 100 | 100 | 100 | 100 | 90 | 4 | 95 | 91 | 100 | 100
H-RKWRRKWKK-NH2 | 99 | 76 | 100 | 16 | 0 | 15 | 58 | 40 | 68 | 14
